High-throughput results from PubChem BioAssay.
OXTR potentiator: human OXTR potentiators, primary screen, fluorescence, CHO-OTR cells, Fluo-8 calcium | Oxytocin receptor (Homo sapiens), P30559 | Fluo-8 calcium fluorescence, potentiator mode; 0% = oxytocin EC15, 100% = EC100 | activation, % at 3 µM | 320,000 tested, 0.061% active | AID 2445, 2010;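 active means activation above that plate's cutoff, the mean activation of tested compounds plus 3 SD, cut at about 6.6% in these data, passing the limit was not always enough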;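 further: 100% uses oxytocin at 75 nM as the full agonist control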
Target sequence (P30559 whole entry, looked up): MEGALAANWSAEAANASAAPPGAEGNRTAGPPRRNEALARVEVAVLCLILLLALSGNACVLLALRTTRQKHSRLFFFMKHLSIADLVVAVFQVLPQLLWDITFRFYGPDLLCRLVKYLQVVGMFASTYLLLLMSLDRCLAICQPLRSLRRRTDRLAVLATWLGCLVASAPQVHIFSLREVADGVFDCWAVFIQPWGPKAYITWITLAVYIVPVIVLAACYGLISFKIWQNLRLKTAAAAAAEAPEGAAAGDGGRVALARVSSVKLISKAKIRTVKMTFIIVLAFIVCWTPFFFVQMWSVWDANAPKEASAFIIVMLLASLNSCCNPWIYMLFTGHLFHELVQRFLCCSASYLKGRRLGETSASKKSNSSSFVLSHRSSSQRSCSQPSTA
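Assay system: CHO cell line stably expressing human OTR. Reagent: EC15 oxytocin agonist. Dosing: single dose, 3.0 µM nominal final compound concentration. Timing: compound 6 min at room temperature before oxytocin, 100 s read. Signal: kinetic Fluo-8 calcium fluorescence. Controls: oxytocin EC15 low and EC100 high.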
OX1R antag-1: OX1R (HCRTR1) antagonists, primary screen, fluorescence, CHO/OX1R cells, Fluo-8 calcium, orexin A | Orexin/Hypocretin receptor type 1 (Homo sapiens), O43613 | Fluo-8 calcium fluorescence | inhibition, % at 5 µM | 330,000 tested, 0.43% active | AID 434989, 2010;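 active means inhibition above its plate's threshold, mean inhibition of all tested compounds on the plate plus 3 SD, cut at about 37% in these data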;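 further: 0% = orexin A challenge wells and 100% = SB-334867-A antagonist wells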
CHO parental Ca: ATP-evoked calcium signal inhibitors, parental CHO, primary screen, counter-screen for OX1R antagonist project, cell-based, fluorescence, Fluo-8 calcium dye; parental CHO-K1, ATP-induced calcium, Fluo-8 fluorescence; inhibition, % at 5.6 µM; 330,000 tested, 0.63% active;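 active means inhibition above that plate's mean sample inhibition plus 3 SD, cut at about 26% in these data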;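 further: 0% = ATP-challenged DMSO wells and 100% = DMSO wells without ATP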
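Material: Parental CHO cells | Reagent: ATP | Compound dosing: Single nominal dose of 5.6 µM per compound | Detection: Intracellular calcium via Fluo-8 no-wash fluorescent dye | Read-out: % inhibition of ATP-induced calcium mobilization | Benchmarks: Low control ATP plus DMSO, high control DMSO only | Replicates: Singlicate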
V1aR counter: agonists of human V1a receptor, primary screen, counter-screen for OXTR agonist project, fluorescence, CHO-V1R cells | activation, % at 3 µM | Fluo-8 calcium fluorescence, agonist mode; 0% DMSO, 100% 3 nM vasopressin | AID 2797, 2010 | Vasopressin V1a receptor (Homo sapiens), P37288 | 320,000 tested, 0.25% active;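 active means activation above the mean activation of all tested compounds plus 3 SD, per screening run, cut at about 20% in these data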;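 further: signal is peak over basal fluorescence ratio across a 100 second FLIPR read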
OXTR ag: human OXTR agonists, primary screen, fluorescence, CHO-OTR cells, Fluo-8 calcium; AID 2435, 2010; activation, % at 3 µM; 320,000 tested, 0.32% active; Fluo-8 calcium fluorescence; normalized: DMSO 0%, oxytocin 100%;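 active means activation above the mean of all tested compounds plus 3 SD, cutoff set per screening run, cut at about 20% in these data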;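 further: peak over basal fluorescence ratio from a 100 s FLIPR kinetic read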
OX1R antag-2: antagonists of human orexin 1 receptor (OX1R) | Orexin/Hypocretin receptor type 1 (Homo sapiens), O43613 | OX1R-expressing cells, FRET antagonist read-out | 330,000 tested, 1.8% active | AID 485270, 2010 | inhibition, % at 6.6 µM; in the data active means inhibition mostly above about 38%, no sharp cut-off; inactive means mostly below about 40%;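 further: 0% = agonist challenge alone and 100% = reference antagonist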
* = called active by the depositor. Hits are enriched below; roughly 2.7% of the tested compounds scored in any of these assays.

SMILES | OXTR potentiator | OX1R antag-1 | CHO parental Ca | V1aR counter | OXTR ag | OX1R antag-2
CCOc1ccc(N(C)c2ccc(/C=C3/SC(=S)NC3=O)cc2)cc1 | -14.0 | 33.1* | 26.4* | 11.6 | 11.7 | 4.9
O=[N+]([O-])C(/C=C(\Cl)[N+](=O)[O-])=C(N1CCCCC1)N1CCCCC1 | 3.2 | -21.1 | -16.3 | 1.9 | 1.2 | 63.7*
CC(NC(=O)c1ccc(NC2=NC3CS(=O)(=O)CC3S2)cc1)c1ccccc1 (stereo unspecified) | -4.4 | 5.6 | 5.5 | 0.4 | -1.2 | 6.3
CC(=O)N(C1=C(O)c2ccccc2C(=O)C1=O)C1CCCCC1 | 1.5 | -6.4 | -9.6 | -0.4 | 0.5 | 35.8*
CCOc1ccc(NC(=O)CN2C(=O)NC(C)(c3ccc(OC(F)F)cc3)C2=O)cc1 (stereo unspecified) | -16.6 | 32.5 | 20.9 | 42.6* | 42.5* | -8.9
COc1ccccc1C(=O)Nc1nnc(-c2ccc3c(c2)CCCC3)o1 | -3.1 | -18.0 | -4.2 | -0.2 | -0.4 | 67.9*
CCN(CC)C(=O)c1ccc2nc3ccccc3nc2c1 | -2.6 | -15.3 | -6.0 | 0.2 | -0.6 | 65.4*
O=[N+]([O-])c1ccc(S(=O)(=O)NCCc2ccncc2)cc1 | -7.7 | -15.6 | -4.3 | 0.4 | 1.0 | 42.9*
CN1CCN(S(=O)(=O)c2cccc(C(=O)NCCOc3ccccc3F)c2)CC1 | -2.2 | -11.2 | -12.9 | -0.1 | -2.2 | -3.9
Cn1cc2cccc([N+](=O)[O-])c2n1 | 3.2 | -0.3 | -1.4 | 0.8 | 1.0 | 73.9*
O=C(CSc1nnc(Cn2nnc3ccccc32)o1)N(Cc1ccc(Cl)cc1)c1ccccc1 | -11.5 | 52.6* | 66.3* | 7.7 | 13.3 | 75.5*
COc1ccccc1-c1noc(-c2ccccc2C(=O)Nc2ccccc2)n1 | -6.6 | -21.6 | -18.1 | -0.8 | -0.7 | 51.6
COc1ccccc1CNC(=O)c1ccc2nc3[nH]c4ccccc4c3nc2c1 | -10.6 | 2.5 | -18.2 | -1.9 | -3.2 | 46.8*
CCOc1cc(S(=O)(=O)NCc2ccncc2)ccc1Cl | -31.8 | 14.4 | 38.0* | 8.6 | 10.6 | 26.0
CCN(CC)C(=O)Cn1c(C)c(/C=C/c2cc[n+](C)cc2)c2ccccc21 | -10.0 | -1.0 | -16.2 | 0.5 | 0.1 | 71.9*
Cc1ccc(NC(=O)Cc2nn(C)c(=O)c3ccccc23)cc1F | -17.1 | 24.6 | 26.8 | 7.9 | 13.0 | 48.0
Cc1ccc(NC(=O)Nc2ccc(F)c(Cl)c2)cc1 | -8.2 | 8.0 | 68.7* | 10.8 | 8.0 | 37.6
COc1ccc(S(=O)(=O)N(CC(=O)N/N=C/c2cccs2)c2cc(C)cc(C)c2)cc1OC | -5.4 | 35.0 | -26.0 | 1.6 | -0.1 | 50.2*
COCCOC(=O)c1[nH]c2c(c1C)C(=O)CC(c1cc(OC)c(OC)c(OC)c1)C2 (stereo unspecified) | -9.8 | -23.5 | 1.5 | 3.0 | 0.6 | -3.0
CSc1ccccc1NC(=O)COC(=O)CCc1ccccc1 | -0.7 | -4.3 | 13.2 | -0.5 | -1.5 | 14.8
O=C(NC1CCCC1)c1cccc2c1C(=O)c1ccc(Cl)cc1S2(=O)=O | -1.0 | -9.6 | -26.3 | -1.7 | -1.6 | 31.2
COC(=O)c1cc(S(=O)(=O)N2CCN(c3ccc(OC)cc3)CC2)cn1C | -8.3 | -14.2 | -12.9 | 4.5 | 3.0 | 16.4
CC(C)(C)OC(=O)C[C@H]1C/C=C\C[C@@H](CC(=O)NCCO)C(=O)N[C@H](C(C)(C)C)COC1=O | 9.1 | 9.3 | -7.2 | 1.2 | 0.4 | 0.7
Cc1ccc(-c2nc3ccccc3[nH]2)cc1NC(=S)NC(=O)c1ccccc1Br | -16.8 | 38.6 | -18.9 | 1.8 | -2.5 | 86.8*
COc1cc(/C=C/C(=O)OCC(=O)Nc2c(C)n(C)n(-c3ccccc3)c2=O)cc(OC)c1OC | -2.7 | -17.5 | -14.5 | 0.1 | -0.6 | -1.6
SMILES | OXTR potentiator | OX1R antag-1 | CHO parental Ca | V1aR counter | OXTR ag | OX1R antag-2
COc1ccc(OCCCC(=O)Nc2cccc(C(C)=O)c2)cc1 | -5.8 | -8.9 | 7.7 | 3.9 | 1.5 | 2.2
COc1ccc(C(=O)c2nccc3cc(OC)c(OC)cc23)cc1OC | 1.6 | -24.8 | -6.3 | 0.3 | 2.0 | 69.0*
COc1cc(Br)c(/C=C/c2ccc3cccc(O)c3n2)cc1OC | -12.6 | -9.9 | -0.8 | 1.0 | 0.1 | 9.4
CN(C)c1ccc(C(=O)c2ccc(N(C)C)c3ccccc23)cc1 | -7.8 | 32.1 | 70.4* | -1.4 | -1.7 | 55.2*
CN(c1ccccc1)S(=O)(=O)c1cccc(NC(=O)c2ccc3ncsc3c2)c1 | -11.7 | 20.7 | 2.2 | 4.2 | 4.1 | 54.3
C/C(Cn1nnc([N+](=O)[O-])n1)=N\NC(=O)c1ccccc1 | -5.4 | 1.8 | -16.8 | 0.6 | -0.1 | 31.9*
NC(=O)c1c(NC(=O)c2ccc(F)cc2)sc2c1CCC2 | -3.1 | -4.3 | -21.2 | -1.4 | -2.1 | 51.1*
CN(C)C(=O)CCC(=O)N1CCCC(N2CCN(c3cccc(C(F)(F)F)c3)CC2)C1 (stereo unspecified) | 2.1 | -33.3 | -13.6 | 0.1 | 0.2 | 11.2
O=c1c2ccc([N+](=O)[O-])cc2ncn1CCOc1ccccc1 | -6.5 | -22.5 | -13.0 | -0.5 | -1.2 | 68.2*
O=C(/C=C/c1ccc([N+](=O)[O-])cc1)NCc1cccs1 | -4.9 | -1.7 | -3.9 | 0.5 | -2.5 | 55.5
CCN(C(=O)Cn1cnc2cc([N+](=O)[O-])ccc2c1=O)C1CCS(=O)(=O)C1 (stereo unspecified) | -8.8 | -13.5 | -2.7 | -0.8 | -0.2 | 62.6*
COc1cccc(CN(C)C(=O)CCN(c2ccccc2)S(=O)(=O)c2ccc(C)cc2)c1OC | -19.4 | -28.5 | -22.8 | 0.1 | -1.0 | 31.3
CCOC(=O)C1=C(COC(=O)/C=C/c2ccc(SC)cc2)NC(=O)NC1C (stereo unspecified) | -6.2 | -27.6 | -11.8 | 2.0 | 0.9 | 12.1
COc1cc(OC)c(/C=C2\C(=O)Nc3ccccc32)c(OC)c1 | -10.1 | -13.8 | -7.8 | 3.4 | 1.5 | 40.9*
Cc1ccc(NC(=O)CN(C)C(=O)Cc2c(Cl)cccc2Cl)cc1 | -1.1 | -18.8 | -16.0 | 0.2 | 0.8 | 14.5
Cc1ccc(OCCNS(=O)(=O)c2ccc(N3CCCC3=O)cc2)cc1 | -19.6 | 17.9 | 16.2 | 9.4 | 13.2 | 25.6
Cc1ccccc1Cn1cc(S(=O)(=O)c2ccc(C(C)C)cc2)c(=O)c2cc3c(cc21)OCO3 | -2.3 | -30.5 | -20.4 | 0.3 | 0.4 | 15.7
